ChEMBL document CHEMBL1914299, “Synthesis and antitumor activity of β-carboline 3-(substituted-carbohydrazide) derivatives” (Bioorg Med Chem, 2011)

Legend:
Assay type in all cases: functional, cell-based
HT-29 = experiment: Antitumor activity against human HT-29 cells by SRB colorimetric assay
Method in brief: (§1)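 NCI sulforhodamine B colorimetric growth assay in 96-well plates. Each compound tested at four concentrations in 10-fold dilutions. Doxorubicin as positive control. IC50 taken from concentration–response curves as the concentration giving 50% reduction in cell growth versus untreated control cells.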

OVCAR = experiment: Antitumor activity against human OVCAR cells by SRB colorimetric assay; method in brief: as §1
[1] = Antitumor activity against human PCO3 cells by SRB colorimetric assay; method in brief: as §1
K562 = experiment: Antitumor activity against human K562 cells by SRB colorimetric assay; method in brief: as §1
UACC-62 = experiment: Antitumor activity against human UACC62 cells by SRB colorimetric assay; method in brief: as §1
MCF7 = experiment: Antitumor activity against human MCF7 cells by SRB colorimetric assay; method in brief: as §1
786-0 = experiment: Antitumor activity against human 786-0 cells by SRB colorimetric assay; method in brief: as §1
NCI-H460 = experiment: Antitumor activity against human NCI-H460 cells by SRB colorimetric assay; method in brief: as §1

SMILES	IC50 (HT-29) [µM]	IC50 (OVCAR) [µM]	IC50 (K562) [µM]	IC50 (MCF7) [µM]	IC50 (786-0) [µM]	IC50 (NCI-H460) [µM]	IC50 [1] [µM]	IC50 (UACC-62) [µM]
CC(C)=NNC(=O)c1cc2c([nH]c3ccccc32)c(-c2ccc([N+](=O)[O-])cc2)n1	> 100	> 100	> 100	> 100	> 100	> 100	> 100	> 100
O=C(N/N=C/c1ccc([N+](=O)[O-])cc1)c1cc2c([nH]c3ccccc32)c(-c2ccc([N+](=O)[O-])cc2)n1	> 100	> 100	> 100	> 100	> 100	> 100	> 100	> 100
COc1ccc(-c2nc(C(=O)NN=C(C)C)cc3c2[nH]c2ccccc23)cc1O	> 100	> 100	> 100	> 100	70	> 100	> 100	> 100
O=C(NN=C1CCCC1)c1cc2c([nH]c3ccccc32)c(-c2cccc([N+](=O)[O-])c2)n1	> 100	> 100	> 100	> 100	> 100	> 100	> 100	> 100
CN(C)c1ccc(/C=N/NC(=O)c2cc3c([nH]c4ccccc43)c(-c3ccc([N+](=O)[O-])cc3)n2)cc1	> 100	> 100	> 100	> 100	> 100	> 100	> 100	> 100
CC(C)=NNC(=O)c1cc2c([nH]c3ccccc32)c(-c2ccc(O)cc2)n1	> 100	> 100	18.1	24.3	24.3	38.1	19.7	35.4
COc1ccc(/C=N/NC(=O)c2cc3c([nH]c4ccccc43)c(-c3ccc(OC)cc3)n2)cc1	> 100	> 100	> 100	71.4	> 100	35.1	> 100	91.4
O=C(NN=C1CCCC1)c1cc2c([nH]c3ccccc32)c(-c2ccc(O)cc2)n1	> 100	> 100	> 100	78.1	> 100	> 100	> 100	> 100
O=C(NN=C1CCCC1)c1cc2c([nH]c3ccccc32)c(-c2ccc([N+](=O)[O-])cc2)n1	> 100	> 100	> 100	> 100	> 100	> 100	> 100	> 100
COc1ccc(-c2nc(C(=O)N/N=C/c3ccc(N(C)C)cc3)cc3c2[nH]c2ccccc23)cc1	> 100	> 100	> 100	> 100	> 100	> 100	> 100	> 100
CN(C)c1ccc(/C=N/NC(=O)c2cc3c4ccccc4n(C)c3c(-c3cccc([N+](=O)[O-])c3)n2)cc1	> 100	> 100	> 100	> 100	1.24	> 100	> 100	> 100
COc1ccc(-c2nc(C(=O)N/N=C/c3ccccc3)cc3c4ccccc4n(C)c23)cc1	> 100	> 100	> 100	> 100	1.39	> 100	> 100	> 100
CN(C)c1ccc(-c2nc(C(=O)NN=C3CCCCC3)cc3c2[nH]c2ccccc23)cc1	–	> 100	> 100	> 100	> 100	> 100	> 100	> 100
O=C(NN=C1CCCCC1)c1cc2c([nH]c3ccccc32)c(-c2cccc([N+](=O)[O-])c2)n1	> 100	> 100	87.1	> 100	> 100	> 100	> 100	> 100
CN(C)c1ccc(-c2nc(C(=O)NN=C3CCCC3)cc3c2[nH]c2ccccc23)cc1	55.6	> 100	13.4	22.6	> 100	80.9	20.4	18.8
COc1ccc(-c2nc(C(=O)NN=C(C)C)cc3c2[nH]c2ccccc23)cc1	> 100	> 100	> 100	> 100	> 100	> 100	> 100	40.7
O=C(N/N=C/c1ccccc1Cl)c1cc2c([nH]c3ccccc32)c(-c2cccc([N+](=O)[O-])c2)n1	15.3	> 100	68.1	14.1	17	28.9	16.6	35.7
COc1ccc(-c2nc(C(=O)NN=C3CCCC3)cc3c2[nH]c2ccccc23)cc1O	–	> 100	> 100	> 100	97	> 100	> 100	> 100

Molecules with a lower IC50 (OVCAR), results first:

IC50 (HT-29) [µM]	IC50 (OVCAR) [µM]	IC50 (K562) [µM]	IC50 (MCF7) [µM]	IC50 (786-0) [µM]	IC50 (NCI-H460) [µM]	SMILES	IC50 [1] [µM]	IC50 (UACC-62) [µM]
47.3	78	55.9	32.5	> 100	68.9	O=C(NN=C1CCCCC1)c1cc2c([nH]c3ccccc32)c(-c2ccccc2)n1	27.5	31.2
> 100	75.9	> 100	75.9	> 100	> 100	CN(C)c1ccc(/C=N/NC(=O)c2cc3c([nH]c4ccccc43)c(-c3ccccc3)n2)cc1	87.1	87.1
38.9	64.2	21.7	26.7	> 100	> 100	CC(C)=NNC(=O)c1cc2c([nH]c3ccccc32)c(-c2ccccc2Cl)n1	25.6	19.1
3.87	51	3.73	12.3	9.58	> 100	O=C(N/N=C/c1ccc([N+](=O)[O-])cc1)c1cc2c([nH]c3ccccc32)c(-c2ccc(O)cc2)n1	12.8	4.46
7.34	46.7	4.26	12.8	> 100	6.76	O=C(N/N=C/c1ccc([N+](=O)[O-])cc1)c1cc2c([nH]c3ccccc32)c(-c2cccc([N+](=O)[O-])c2)n1	24.8	3.27
36	32.3	3.22	36	93.4	3.45	COc1ccc(-c2nc(C(=O)N/N=C/c3ccccc3)cc3c2[nH]c2ccccc23)cc1	26.5	3.45
19.8	26.4	6.69	14.2	16.1	19.8	CC(C)=NNC(=O)c1cc2c([nH]c3ccccc32)c(-c2ccccc2)n1	15.4	10.1
15.1	14.4	4.29	21.3	29.7	5.16	O=C(N/N=C/c1ccc([N+](=O)[O-])cc1)c1cc2c([nH]c3ccccc32)c(-c2ccccc2)n1	8.6	4.78
20.1	11.2	> 100	7.37	11.7	13.8	O=C(NN=C1CCCC1)c1cc2c([nH]c3ccccc32)c(-c2ccccc2Cl)n1	15	11.7
1.26	7.43	2.52	10.4	2.52	1.43	COc1ccc(-c2nc(C(=O)N/N=C/c3ccccc3Cl)cc3c2[nH]c2ccccc23)cc1	4.52	5.57
3.85	4.55	6.35	18	2.75	38.1	O=C(N/N=C/c1ccccc1Cl)c1cc2c([nH]c3ccccc32)c(-c2ccc([N+](=O)[O-])cc2)n1	18	2.53
18.8	2.05	14.4	25	29.9	13.8	O=C(N/N=C/c1ccccc1)c1cc2c([nH]c3ccccc32)c(-c2ccc([N+](=O)[O-])cc2)n1	15.9	11.8
1.71	1.83	1.65	7.01	3.22	2.18	O=C(N/N=C/c1ccccc1Cl)c1cc2c([nH]c3ccccc32)c(-c2ccc(O)cc2)n1	2.03	1.56
4.32	1.26	4.31	8.94	4.32	19.8	O=C(N/N=C/c1ccccc1)c1cc2c([nH]c3ccccc32)c(-c2ccc(O)cc2)n1	2.25	3.18
> 100	1.26	> 100	> 100	> 100	69.5	CN(C)c1ccc(/C=N/NC(=O)c2cc3c([nH]c4ccccc43)c(-c3ccc(O)cc3)n2)cc1	–	88.2
95.6	0.37	87.4	> 100	62	9.82	COc1ccc(/C=N/NC(=O)c2cc3c([nH]c4ccccc43)c(-c3ccc(O)cc3)n2)cc1	–	3.85
